RORa activator: activators of orphan receptor RORA, primary screen, cell-based, luminescence | Nuclear receptor ROR-alpha (Homo sapiens), P35398 | CHO-K1 Gal4-RORA LBD luciferase reporter; percent increase over mock-subtracted basal signal | activation, % at 10 µM | 65,000 tested, 1.5% active;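 active = activation above the mean of all tested compounds plus 3 SD, cut at about 49% in these data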;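 also: 0% = DMSO-treated RORA cells and 100% = added signal equal to DMSO minus mock-transfected cells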
M1 antag: antagonists of rat M1 muscarinic receptor. Muscarinic acetylcholine receptor M1 (Rattus norvegicus), P08482. CHO-M1 cells, Fluo-4 calcium, ACh EC80 antagonist mode; hits give low values. B-score at 10 µM. 64,000 tested, 3.4% active;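 active = calcium fluorescence response, raw or row-and-column corrected B-score, differing from the plate sample mean either way at a set confidence level, mostly lower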
mHtt clearance: clearance of mutant huntingtin inclusions, primary screen, imaging, HeLa Exon1htt(103Q)mCFP, confocal imaging; aggregate imaging; zero = plate's median compound well; inhibition, % at 1.5 µM; 47,000 tested, 0.42% active; AID 853, 2007;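 active = inhibition of aggregate fluorescence above about 70%, also judged a hit by eye on the cell image, limit read from the data, passing the limit was not always enough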;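 also: cells exposed to compound for three days before fixation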
M1 agonist: M1 muscarinic receptor agonists, primary screen, CHO-M1 cells, Fluo-4 calcium, agonist mode. Muscarinic acetylcholine receptor M1. Fluo-4 calcium fluorescence; hits give high values. B-score at 10 µM. 64,000 tested, 3% active. AID 626, 2007;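 active = fluorescence rise, raw or as B-score row- and column-corrected plate score, outside the 99.7% band of its plate's samples, either direction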
D1 mod: D1 CRE-luciferase signal change, two-sided – cell-based, HEK293 D1, dopamine EC30, D1 allosteric modulator project, primary screen. B-score at 10 µM. 58,000 tested, 5.9% active. dopamine EC30 potentiation; actives deviate in either direction. AID 641, 2007. D(1A) dopamine receptor (Homo sapiens), P21728;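 active = luminescence count or its row- and column-corrected plate score outside the 99.7% band of the plate's sample wells, on either side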
SF-1 act: activators of human SF-1, primary screen, cell-based, CHO-K1, Gal4-SF-1 LBD, luciferase luminescence; Steroidogenic factor 1 (Homo sapiens), Q13285; CHO-K1 Gal4-SF-1 LBD luciferase reporter; % increase over DMSO SF-1-specific signal; activation, % at 10 µM; 65,000 tested, 1.9% active; AID 522, 2006;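 active = activation above the mean activation of all tested compounds plus 3 SD, cut at about 50% in these data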
Target sequence (Q13285 whole entry, looked up, the tested form may be a part): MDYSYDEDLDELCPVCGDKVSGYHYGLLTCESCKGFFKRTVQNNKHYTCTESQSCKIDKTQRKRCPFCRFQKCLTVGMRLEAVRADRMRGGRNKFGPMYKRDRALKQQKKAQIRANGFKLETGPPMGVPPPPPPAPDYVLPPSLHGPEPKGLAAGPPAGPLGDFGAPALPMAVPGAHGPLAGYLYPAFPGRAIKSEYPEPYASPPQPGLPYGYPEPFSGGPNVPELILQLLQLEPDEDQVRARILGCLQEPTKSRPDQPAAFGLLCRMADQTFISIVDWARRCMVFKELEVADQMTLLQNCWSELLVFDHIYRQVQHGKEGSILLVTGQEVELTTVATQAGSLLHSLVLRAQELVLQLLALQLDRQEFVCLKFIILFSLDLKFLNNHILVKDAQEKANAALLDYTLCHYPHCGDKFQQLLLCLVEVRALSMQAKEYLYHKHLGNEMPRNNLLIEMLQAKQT
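System: CHO-K1 cells with Gal4–hSF-1 LBD chimera plus Gal4-driven luciferase; quantity: 4,000 CHO-K1 cells per well; compound: one dose, 10 µM compound, 1% DMSO; times: 20 h compound treatment, 37 °C; measured by: SteadyLite luciferase luminescence; read-out: percent activation versus DMSO; benchmarks: DMSO and mock-transfected background; replicates: one test per compound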
M1 ag confirm: rat M1 muscarinic receptor agonists, confirmation, CHO-M1 cells, Fluo-4 calcium, duplicate retest; shares compounds with M1 agonist; Fluo-4 calcium fluorescence, agonist mode; actives lie on both sides; 1,700 tested, 19% active; fluorescence change (max-min) at 10 µM;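 active = fluorescence change differs from the solvent-only DMSO control mean at a set confidence level in both duplicate runs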;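 also: an EC20 dose of acetylcholine follows compound addition during the same imaging run; raw fluorescence intensity difference in instrument units with no normalization to controls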
M4 ag counter: agonist activity at rat M4 receptor, confirmation, counter-screen for M1 allosteric modulator project, cell-based, agonist mode | shares compounds with M1 agonist | CHO M4/Gqi5 cells, Fluo-4 calcium fluorescence; actives lie on both sides | fluorescence change (max-min) at 10 µM | 1,700 tested, 9% active;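 active = fluorescence change differing from the plate's solvent-only control wells at 99.7% confidence in both duplicates, whether higher or lower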
M1 antag conf: rat M1 muscarinic receptor antagonists, confirmation, CHO cells, Fluo-4 calcium, duplicate. shares compounds with M1 antag. ACh EC80 antagonism; hits give low values. 1,700 tested, 43% active. calcium response (max-min fluorescence) at 10 µM;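 active = calcium response below the same-plate mean of wells given acetylcholine alone at its 80%-effect dose, minus 3 SD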;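 also: raw fluorescence intensity difference in arbitrary instrument units and not normalized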
mGluR4 antag: human mGluR4 response to M1 antagonist hits, M1 allosteric modulator project, cell-based, antagonist mode, secondary assay 1; shares compounds with M1 antag; CHO-mGluR4 calcium flux, Fluo-4 fluorescence, glutamate EC80; hits give low values; fluorescence response (max-min) at 10 µM; 1,700 tested, 0.9% active; AID 678, 2007;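 active = fluorescence response below the plate's average for near-maximal glutamate wells, less 3 SD of those wells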;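 also: raw unnormalized fluorescence span taken in the window right after glutamate addition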
D1 PAM confirm: D1 receptor positive allosteric modulators, retest, confirmation, cell-based, HEK293 D1, CRE-luciferase, duplicate | dopamine EC30 potentiation; hits give high values | AID 642, 2007 | shares compounds with D1 mod | luminescence at 10 µM | 2,200 tested, 88% active;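 active = luminescence in either of two replicates above the same-plate mean plus 3 SD of the low-dose dopamine control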
D1 ag no DA: D1 receptor agonism without dopamine, confirmation, mechanism study for D1 allosteric modulator project, cell-based, HEK293 D1, CRE-luciferase, secondary assay 1; luminescence, no dopamine; hits give high values; 1,900 tested, 0.8% active; luminescence at 10 µM; AID 646, 2007; shares compounds with D1 mod; in the data active = luminescence above about 3900
Isoprot counter: counter-screen for D1 modulators: isoproterenol response in HEK293 cells; HEK293 D1 CRE-luciferase, isoproterenol EC30 counter-screen; 2,200 tested, 63% active; calls only at 10 µM; shares compounds with D1 mod;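 active = luminescence in either replicate above plate mean of wells with a partly effective reference agonist dose plus 3 SD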;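 also: isoproterenol raises cAMP through native beta-adrenoceptor Gs so signal bypasses D1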
Starred values were filed as active, the others as inactive; i = inactive; · = no result shown; + = active, no number. This is a sample that favours compounds with a hit; in the whole collection about 11% have one here.

SMILES | RORa activator | M1 antag | mHtt clearance | M1 agonist | D1 mod | SF-1 act | M1 antag conf | mGluR4 antag | others
COc1ccc(S(=O)(=O)NC(CC(=O)N2CCC3(CC2)OCCO3)C(C)C)cc1 (centres undefined) | · | · | 8 | · | · | · | · | ·
CCC(=NCCCN(CC)CC)c1c(O)n(C2CCCCC2)c(=O)[nH]c1=O | -8 | -0.95 | · | -0.69 | 0.47 | 9 | · | ·
NC(=O)C1(N2CCCCC2)CCN(Cc2ccccc2)CC1 | -17 | 0.68 | · | -0.22 | -0.7 | 0 | · | ·
Cc1nn(Cc2ccccc2)c(C)c1C(=O)OCC(=O)Nc1ccccc1SCC#N | -5 | 0.76 | -118 | 0.74 | 4.2* | 6 | · | · | D1 PAM confirm=8752*;Isoprot counter=+
CCCC1=C(C(=O)OCC)C2(C(=O)Nc3ccccc32)C(C#N)=C(N)O1 (centres undefined) | -1 | 0.16 | -22 | -0.29 | 0.042 | 3 | · | ·
O=c1[nH]c(=O)n(CCc2ccc(F)cc2)c(O)c1C=NCCCN1CCOCC1 | -19 | 0.13 | 7 | -0.16 | 12* | -9 | · | · | D1 PAM confirm=4420;D1 ag no DA=2264;Isoprot counter=i
O=c1[nH]c(=O)n(Cc2ccccc2)c(O)c1C=NCCN1CCOCC1 | -16 | -1 | · | 0.46 | 0.66 | -10 | · | ·
CN1C(=O)C(Cc2nc3ccccc3c(=O)n2-c2ccccc2)c2ccccc21 (centres undefined) | · | · | 19 | · | · | · | · | ·
Cc1c(N=Cc2c(O)n(CCc3ccc(F)cc3)c(=O)[nH]c2=O)c(=O)n(-c2ccccc2)n1C | -19 | -4.8* | -21 | 0.9 | 0.022 | -5 | 259* | 241
COC(=O)C(O)(c1ccc(N(C)S(=O)(=O)c2ccccc2)cc1)C(F)(F)F (centres undefined) | 22 | -11* | · | -0.52 | · | 8 | 629 | 259
O=c1[nH]c(=O)n(Cc2ccco2)c(O)c1C=NCCCn1ccnc1 | -9 | -2.8* | · | -0.38 | -0.38 | -8 | 672 | 262
O=C(Cc1ccccc1)OCCN1CCCCC1 | 12 | -3.5* | 58 | 1.2 | -0.035 | 5 | 507* | 242
CCCCOc1ccc(CN2CCN(CCO)CC2)cc1 | 14 | -4.8* | -11 | -0.041 | -0.83 | 3 | 310* | 210
CC1(C)CN=C(NCc2ccccc2Cl)S1 | -11 | -5.1* | 11 | 1 | · | 5 | 350* | 193
Cc1cccc(-n2c(O)c(C=NCCCN3CCOCC3)c(=O)[nH]c2=O)c1C | 3 | -0.81 | · | -0.25 | 1.1 | -3 | · | ·
COC(=O)c1c(N)n(Cc2ccc(OC)cc2)c2nc3ccccc3nc12 | 14 | 0.11 | · | -1.4 | 7* | 5 | · | · | D1 PAM confirm=8940*;D1 ag no DA=1728;Isoprot counter=+
Oc1ccc(C2NCc3ccccc3-n3cccc32)cc1Cl (centres undefined) | -6 | -3.5* | 49 | -1.8 | -1.9 | 5 | 579 | 248
C(#CCN1CCOCC1)COCc1ccccc1 | 7 | -0.019 | -10 | 0.011 | 0.21 | 33 | · | ·
O=c1c2ccccc2[se]n1-c1ccccc1 | -22 | 0.64 | · | -1.1 | 0.41 | -25 | · | ·
CC(=NCc1cccnc1)c1c(O)n(-c2ccc(C)cc2)c(=O)[nH]c1=O | -12 | 0.25 | -16 | 0.028 | -0.26 | -3 | · | ·
O=c1c2ccccc2nc(-c2ccccc2)n1-n1cccc1 | 0 | -2* | 2 | 0.97 | 2.2 | -8 | 632 | 249
CCCCn1c(O)c(C(CC)=NCc2ccc3c(c2)OCO3)c(=O)[nH]c1=O | 3 | -0.8 | -9 | 4.3* | 7.4* | -8 | · | · | M1 ag confirm=5.3;M4 ag counter=-24;D1 PAM confirm=12520*;D1 ag no DA=1728;Isoprot counter=+
c1cc2n(c1)-c1c(ccc3c1OCO3)CNC2c1ccc2c(c1)OCO2 (centres undefined) | -5 | -10* | 8 | -1.7 | 0.068 | -12 | 305* | 242
O=c1[nH]c(=O)n(CCc2ccc(F)cc2)c(O)c1C=NCCCn1ccnc1 | -6 | 0.25 | · | -0.69 | 0.1 | 2 | · | ·
COc1ncccc1C(=O)NCC(CC(=O)O)c1ccccc1 (centres undefined) | -9 | 0.24 | · | -0.065 | 2.1 | 5 | · | ·
SMILES | RORa activator | M1 antag | mHtt clearance | M1 agonist | D1 mod | SF-1 act | M1 antag conf | mGluR4 antag | others
CCC(=NCCO)c1c(O)n(-c2ccc(Cl)cc2)c(=O)[nH]c1=O | 10 | 0.78 | -34 | -0.27 | -0.22 | -1 | · | ·
CC12CCCCC1N(O)CN2O (centres undefined) | -14 | 0.43 | -17 | -0.55 | 1.1 | -13 | · | ·
Cc1ccc(Cc2c(C)nc3nc(SCC(=O)N4CCC5(CC4)OCCO5)nn3c2C)cc1 | · | · | -67 | · | · | · | · | ·
CCCCCCOc1ccc(CN2CCN(CCO)CC2)cc1 | 40 | -5.3* | · | -0.56 | -1.7 | 15 | 366* | 306
Cc1cc([P+](=O)O)c(C)n1-c1ccc(Br)cc1 | 0 | 0.056 | · | -0.36 | 0.37 | 4 | · | ·
Cc1[nH]c2c(C(F)(F)F)cccc2c1CCN | -20 | -0.62 | · | -0.67 | 7.8* | -12 | · | · | D1 PAM confirm=5580;Isoprot counter=i
CCC(=NCc1ccco1)c1c(O)n(C2CCCCC2)c(=O)[nH]c1=O | -5 | 0.4 | · | 0.3 | 14* | -14 | · | · | D1 PAM confirm=16640*;D1 ag no DA=832;Isoprot counter=+

Screening results as filed in PubChem.
